Reference: ChEMBL document CHEMBL4038350 (J Med Chem, 2017)
Non-standard residues stand in square brackets, D forms with d. Residues, ends and D or L forms follow the SMILES beside them.

Columns and labels:
Type in all cases: functional, cell-based
[1] = target: Melanocyte-stimulating hormone receptor (Mus musculus, UniProt Q01727); test: Agonist activity at mouse melanocortin receptor 1 expressed in HEK293 cells assessed as increase in cAMP accumulation after 2 hrs by AlphaScreen assay
Outline: (§1)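 Donor beads and biotin-cAMP in lysis buffer followed for 2 h. The AlphaScreen signal was read. EC50 came from nonlinear least-squares fits, duplicates, at least three independent experiments.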

Melanocortin receptor 4 [2] = target: T1, Melanocortin receptor 4 (Mus musculus, UniProt P56450); test: Agonist activity at mouse melanocortin receptor 4 expressed in HEK293 cells assessed as increase in cAMP accumulation after 2 hrs by AlphaScreen assay
T1 sequence (P56450 whole entry): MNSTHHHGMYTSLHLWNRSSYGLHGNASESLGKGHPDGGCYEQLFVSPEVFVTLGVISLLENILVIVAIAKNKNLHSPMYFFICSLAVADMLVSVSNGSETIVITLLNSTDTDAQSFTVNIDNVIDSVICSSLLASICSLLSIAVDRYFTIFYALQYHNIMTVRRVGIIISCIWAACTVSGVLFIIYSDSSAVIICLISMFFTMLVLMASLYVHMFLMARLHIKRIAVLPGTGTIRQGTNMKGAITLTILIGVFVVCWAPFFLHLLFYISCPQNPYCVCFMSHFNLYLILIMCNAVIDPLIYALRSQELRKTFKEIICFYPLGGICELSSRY

Melanocortin receptor 3 [3] = target: T2, Melanocortin receptor 3 (Mus musculus, UniProt P33033); test: Agonist activity at mouse melanocortin receptor 3 expressed in HEK293 cells assessed as increase in cAMP accumulation after 2 hrs by AlphaScreen assay
T2 sequence (P33033 whole entry): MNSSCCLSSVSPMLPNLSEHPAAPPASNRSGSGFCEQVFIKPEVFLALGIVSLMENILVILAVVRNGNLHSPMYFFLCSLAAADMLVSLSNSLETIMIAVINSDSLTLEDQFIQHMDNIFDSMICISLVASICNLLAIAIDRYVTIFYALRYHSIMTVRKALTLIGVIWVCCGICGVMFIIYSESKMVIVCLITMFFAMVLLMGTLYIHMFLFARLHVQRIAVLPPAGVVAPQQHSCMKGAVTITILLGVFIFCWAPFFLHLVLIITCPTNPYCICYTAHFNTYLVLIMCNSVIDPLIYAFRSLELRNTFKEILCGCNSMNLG

Melanocortin receptor 4 [4] = target: T1, Melanocortin receptor 4; test: Antagonist activity at mouse melanocortin receptor 4 expressed in HEK293 cells assessed as inhibition of NDP-MSH-induced cAMP accumulation after 2 hrs by AlphaScreen assay; settings: read-out: pA2 (converted)
[5] = target: Melanocortin receptor 5 (Mus musculus) (UniProt P41149); test: Inverse agonist activity at mouse melanocortin receptor 5 expressed in HEK293 cells assessed as decrease in cAMP accumulation at 100 uM after 2 hrs by AlphaScreen assay relative to control; parameters: scale not given: the % may be the effect or the level left
Sequence of Melanocortin receptor 5 (Mus musculus) (P41149 whole entry): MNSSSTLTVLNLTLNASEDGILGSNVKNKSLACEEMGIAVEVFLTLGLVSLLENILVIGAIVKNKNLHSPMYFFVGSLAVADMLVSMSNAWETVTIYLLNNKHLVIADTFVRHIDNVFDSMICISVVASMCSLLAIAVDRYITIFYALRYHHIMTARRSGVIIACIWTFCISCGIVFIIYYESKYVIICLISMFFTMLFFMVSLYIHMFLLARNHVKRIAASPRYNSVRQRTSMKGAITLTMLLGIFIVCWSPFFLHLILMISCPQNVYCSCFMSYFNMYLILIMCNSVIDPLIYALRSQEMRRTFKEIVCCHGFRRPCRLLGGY
Outline: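 Each replicate was normalized to its own signal at 10−10 M (basal). Where no plateau appeared, inverse agonism was reported as percent decrease from basal at 100 μM. Values are from three independent experiments.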

Melanocortin receptor 3 [6] = target: T2, Melanocortin receptor 3; test: Antagonist activity at mouse melanocortin receptor 3 expressed in HEK293 cells assessed as inhibition of NDP-MSH-induced cAMP accumulation after 2 hrs by AlphaScreen assay; settings: read-out: pA2 (converted)
[7] = target: Melanocortin receptor 3 (Mus musculus) (UniProt P33033); test: Agonist activity at mouse melanocortin receptor 3 expressed in HEK293 cells assessed as increase in cAMP accumulation at 100 uM after 2 hrs by AlphaScreen assay relative to control
Sequence of Melanocortin receptor 3 (Mus musculus) (P33033 whole entry): as the sequence (P33033 whole entry) above
Outline: (§2)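 Cyclic peptides were dissolved in DMSO. Receptor-expressing HEK293 cells in IBMX-containing stimulation buffer (pH 7.4) were stimulated for 2 h at room temperature. cAMP was then detected by competitive AlphaScreen after a 2 h lysis/bead step. […] Values come from at least three independent experiments.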

[8] = target: Melanocyte-stimulating hormone receptor (Mus musculus) (UniProt Q01727); test: Agonist activity at mouse melanocortin receptor 1 expressed in HEK293 cells assessed as increase in cAMP accumulation at 100 uM after 2 hrs by AlphaScreen assay relative to control; outline: as §2
Sequence of Melanocyte-stimulating hormone receptor (Mus musculus) (Q01727 whole entry, looked up): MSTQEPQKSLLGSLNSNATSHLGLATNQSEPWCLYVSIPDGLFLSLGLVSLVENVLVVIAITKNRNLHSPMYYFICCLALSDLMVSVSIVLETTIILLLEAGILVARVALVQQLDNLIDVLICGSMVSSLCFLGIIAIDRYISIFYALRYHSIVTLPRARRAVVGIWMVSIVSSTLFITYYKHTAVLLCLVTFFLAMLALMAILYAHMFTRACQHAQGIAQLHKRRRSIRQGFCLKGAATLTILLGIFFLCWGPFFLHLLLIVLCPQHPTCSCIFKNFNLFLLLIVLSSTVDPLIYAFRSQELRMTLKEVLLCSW

[9] = target: Melanocortin receptor 4 (Mus musculus) (UniProt P56450); test: Agonist activity at mouse melanocortin receptor 4 expressed in HEK293 cells assessed as increase in cAMP accumulation at 100 uM after 2 hrs by AlphaScreen assay; outline: as §2
Sequence of Melanocortin receptor 4 (Mus musculus) (P56450 whole entry): as the sequence (P56450 whole entry) above

Melanocortin receptor 5 = Melanocortin receptor 5 (Mus musculus, UniProt P41149); test: Agonist activity at mouse melanocortin receptor 5 expressed in HEK293 cells assessed as increase in cAMP accumulation after 2 hrs by AlphaScreen assay; outline: as §1
Sequence of Melanocortin receptor 5 (P41149 whole entry): as the sequence (P41149 whole entry) above

[10] = target: Melanocortin receptor 5 (Mus musculus) (UniProt P41149); test: Agonist activity at mouse melanocortin receptor 5 expressed in HEK293 cells assessed as increase in cAMP accumulation at 100 uM after 2 hrs by AlphaScreen assay relative to control; outline: as §2
[11] = target: Melanocortin receptor 5 (Mus musculus) (UniProt P41149); test: Inverse agonist activity at mouse melanocortin receptor 5 expressed in HEK293 cells assessed as decrease in cAMP accumulation at 150 nM after 2 hrs by AlphaScreen assay relative to control; parameters: scale not given: the % may be the effect or the level left
Outline: (§3)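 In mouse MC5R-HEK293 cells, cAMP was measured by AlphaScreen after 2 h peptide exposure (10−4 to 10−13 M) at room temperature. Each replicate was normalized to its signal at 10−10 M. For sigmoidal curves, percent inverse agonism was the change from basal to the high-concentration plateau. Apparent potency was taken as the curve inflection point. Three independent experiments were run.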

[12] = target: Melanocortin receptor 5 (Mus musculus) (UniProt P41149); test: Inverse agonist activity at mouse melanocortin receptor 5 expressed in HEK293 cells assessed as decrease in cAMP accumulation at 700 nM after 2 hrs by AlphaScreen assay relative to control; parameters: scale not given: the % may be the effect or the level left; outline: as §3
[13] = target: Melanocortin receptor 5 (Mus musculus) (UniProt P41149); test: Inverse agonist activity at mouse melanocortin receptor 5 expressed in HEK293 cells assessed as decrease in cAMP accumulation at 110 nM after 2 hrs by AlphaScreen assay relative to control; parameters: scale not given: the % may be the effect or the level left; outline: as §3
[14] = target: Melanocortin receptor 5 (Mus musculus) (UniProt P41149); test: Inverse agonist activity at mouse melanocortin receptor 5 expressed in HEK293 cells assessed as decrease in cAMP accumulation at 10 nM after 2 hrs by AlphaScreen assay relative to control; parameters: scale not given: the % may be the effect or the level left; outline: as §3
[15] = target: Melanocortin receptor 5 (Mus musculus) (UniProt P41149); test: Inverse agonist activity at mouse melanocortin receptor 5 expressed in HEK293 cells assessed as decrease in cAMP accumulation at 510 nM after 2 hrs by AlphaScreen assay relative to control; parameters: scale not given: the % may be the effect or the level left; outline: as §3

Sequence of Melanocyte-stimulating hormone receptor (Q01727 whole entry): as the sequence (Q01727 whole entry, looked up) above

Row | Compound | EC50 [1] [µM] | EC50 (Melanocortin receptor 4 [2]) [µM] | EC50 (Melanocortin receptor 3 [3]) [µM] | Kb (Melanocortin receptor 4 [4]) [µM] | Activity [5] [%] | Kb (Melanocortin receptor 3 [6]) [µM] | Activity [7] [%] | Activity [8] [%] | Activity [9] [%] | EC50 (Melanocortin receptor 5) [µM] | Activity [10] [%] | Activity [11] [%] | Activity [12] [%] | Activity [13] [%] | Activity [14] [%] | Activity [15] [%]
1 | N=C(N)NCCC[C@@H]1NC(=O)[C@@H]2CCCN2C(=O)[C@H]2CCCN2C(=O)[C@H](Cc2ccccc2)NC(=O)[C@H](CO)NC(=O)[C@H](CC(N)=O)NC(=O)[C@H](Cc2ccccc2)NC(=O)[C@H](Cc2ccccc2)NC1=O (cyclo(RFFNSF[dP]P)) | > 100 | > 100 | > 100 | 0.00631 | 30 | 0.631 |  |  |  |  |  |  |  |  |  | 
2 | C[C@@H]1NC(=O)[C@H](CC(=O)O)NC(=O)[C@H](Cc2ccccc2)NC(=O)[C@H](Cc2ccccc2)NC(=O)[C@H](CCCNC(=N)N)NC(=O)[C@@H]2CCCN2C(=O)[C@H]2CCCN2C(=O)[C@H](Cc2ccccc2)NC1=O | > 100 | > 100 | > 100 | 0.162 | 25 | > 3.16 |  |  |  |  |  |  |  |  |  | 
3 | C[C@@H]1NC(=O)[C@H](CC(N)=O)NC(=O)[C@H](Cc2ccccc2)NC(=O)[C@H](Cc2ccccc2)NC(=O)[C@H](CCCNC(=N)N)NC(=O)[C@@H]2CCCN2C(=O)[C@H]2CCCN2C(=O)[C@H](C)NC1=O (cyclo(RFFNAA[dP]P)) | > 100 | > 100 | > 100 | 0.00692 | 25 | 0.794 |  |  |  |  |  |  |  |  |  | 
4 | CC(C)C[C@@H]1NC(=O)[C@H](CC(N)=O)NC(=O)[C@H](Cc2ccccc2)NC(=O)[C@H](Cc2ccccc2)NC(=O)[C@H](CCCNC(=N)N)NC(=O)[C@@H]2CCCN2C(=O)[C@H]2CCCN2C(=O)[C@H](Cc2ccccc2)NC1=O |  |  |  | 0.661 |  | > 3.16 | 25 | 80 | 25 | > 100 |  |  |  |  |  | 
5 | N=C(N)NCCC[C@@H]1NC(=O)[C@@H]2CCCN2C(=O)[C@H]2CCCN2C(=O)[C@H](Cc2ccccc2)NC(=O)[C@H](CCCCN)NC(=O)[C@H](CC(N)=O)NC(=O)[C@H](Cc2ccccc2)NC(=O)[C@H](Cc2ccccc2)NC1=O |  | > 100 |  | 0.776 |  | > 3.16 | 45 | 60 |  |  | 45 |  |  |  |  | 
6 | C[C@@H]1NC(=O)[C@H](Cc2c[nH]c3ccccc23)NC(=O)[C@H](Cc2ccccc2)NC(=O)[C@H](Cc2ccccc2)NC(=O)[C@H](CCCNC(=N)N)NC(=O)[C@@H]2CCCN2C(=O)[C@H]2CCCN2C(=O)[C@H](Cc2ccccc2)NC1=O (cyclo(RFFWAF[dP]P)) |  |  |  | 0.155 |  | 2 | 40 | 80 | 50 |  |  | 20 |  |  |  | 
7 | C[C@@H]1NC(=O)[C@H](CCC(=O)O)NC(=O)[C@H](Cc2ccccc2)NC(=O)[C@H](Cc2ccccc2)NC(=O)[C@H](CCCNC(=N)N)NC(=O)[C@@H]2CCCN2C(=O)[C@H]2CCCN2C(=O)[C@H](Cc2ccccc2)NC1=O | 20.5 | > 100 | > 100 | 0.1 |  | > 3.16 |  |  |  |  |  |  | 10 |  |  | 
8 | CC(C)C[C@@H]1NC(=O)[C@H](Cc2ccccc2)NC(=O)[C@H](Cc2ccccc2)NC(=O)[C@H](CCCNC(=N)N)NC(=O)[C@@H]2CCCN2C(=O)[C@H]2CCCN2C(=O)[C@H](Cc2ccccc2)NC(=O)[C@H](C)NC1=O (cyclo(RFFLAF[dP]P)) | > 100 | > 100 | > 100 | 0.0457 |  | 2 |  |  |  |  |  |  |  | 20 |  | 
9 | C[C@@H]1NC(=O)[C@H](Cc2ccccc2)NC(=O)[C@H](Cc2ccccc2)NC(=O)[C@H](Cc2ccccc2)NC(=O)[C@H](CCCNC(=N)N)NC(=O)[C@@H]2CCCN2C(=O)[C@H]2CCCN2C(=O)[C@H](Cc2ccccc2)NC1=O | > 100 | > 100 | > 100 | 0.234 |  | > 3.16 |  |  |  | > 100 |  |  |  |  |  | 
10 | N=C(N)NCCC[C@@H]1NC(=O)[C@@H]2CCCN2C(=O)[C@H]2CCCN2C(=O)[C@H](Cc2ccccc2)NC(=O)[C@H](CCC(=O)O)NC(=O)[C@H](CC(N)=O)NC(=O)[C@H](Cc2ccccc2)NC(=O)[C@H](Cc2ccccc2)NC1=O (cyclo(RFFNEF[dP]P)) |  | > 100 | > 100 | > 3.16 |  | > 3.16 |  | 60 |  | > 100 |  |  |  |  |  | 
11 | CC[C@@H]1NC(=O)[C@H](Cc2ccccc2)NC(=O)[C@H](Cc2ccccc2)NC(=O)[C@H](CCCNC(=N)N)NC(=O)[C@@H]2CCCN2C(=O)[C@H]2CCCN2C(=O)[C@H](Cc2ccccc2)NC(=O)[C@H](C)NC1=O | > 100 | > 100 |  |  |  |  |  |  |  |  |  |  |  |  |  | 
12 | C[C@@H]1NC(=O)[C@H](Cc2c[nH]cn2)NC(=O)[C@H](Cc2ccccc2)NC(=O)[C@H](Cc2ccccc2)NC(=O)[C@H](CCCNC(=N)N)NC(=O)[C@@H]2CCCN2C(=O)[C@H]2CCCN2C(=O)[C@H](Cc2ccccc2)NC1=O | > 100 | > 100 | > 100 |  |  | 0.347 |  |  |  |  |  |  |  |  | 15 | 
13 | CCCC[C@@H]1NC(=O)[C@H](Cc2ccccc2)NC(=O)[C@H](Cc2ccccc2)NC(=O)[C@H](CCCNC(=N)N)NC(=O)[C@@H]2CCCN2C(=O)[C@H]2CCCN2C(=O)[C@H](Cc2ccccc2)NC(=O)[C@H](C)NC1=O | > 100 | > 100 | > 100 | 0.126 |  | > 3.16 |  |  |  | > 100 |  |  |  |  |  | 
14 | N=C(N)NCCC[C@@H]1NC(=O)[C@@H]2CCCN2C(=O)[C@H]2CCCN2C(=O)[C@H](Cc2ccccc2)NC(=O)[C@H](Cc2ccccc2)NC(=O)[C@H](CC(N)=O)NC(=O)[C@H](Cc2ccccc2)NC(=O)[C@H](Cc2ccccc2)NC1=O |  |  |  | 1.95 |  | 1.91 | 35 | 70 | 35 |  | 25 |  |  |  |  | 
15 | CC(C)[C@@H]1NC(=O)[C@H](Cc2ccccc2)NC(=O)[C@H](Cc2ccccc2)NC(=O)[C@H](CCCNC(=N)N)NC(=O)[C@@H]2CCCN2C(=O)[C@H]2CCCN2C(=O)[C@H](Cc2ccccc2)NC(=O)[C@H](C)NC1=O |  | > 100 | > 100 | 1.26 |  | > 3.16 |  | 55 |  |  |  |  |  |  |  | 25
16 | N=C(N)NCCC[C@@H]1NC(=O)[C@@H]2CCCN2C(=O)[C@H]2CCCN2C(=O)[C@H](Cc2ccccc2)NC(=O)CNC(=O)[C@H](CC(N)=O)NC(=O)[C@H](Cc2ccccc2)NC(=O)[C@H](Cc2ccccc2)NC1=O (cyclo(RFFNGF[dP]P)) | > 100 | > 100 | > 100 | 0.794 | 35 | > 3.16 |  |  |  |  |  |  |  |  |  | 
17 | C[C@@H]1NC(=O)[C@@H](CN)NC(=O)[C@H](Cc2ccccc2)NC(=O)[C@H](Cc2ccccc2)NC(=O)[C@H](CCCNC(=N)N)NC(=O)[C@@H]2CCCN2C(=O)[C@H]2CCCN2C(=O)[C@H](Cc2ccccc2)NC1=O | > 100 |  | > 100 |  |  | 0.2 |  |  |  |  |  |  |  | 10 |  | 
18 | N=C(N)NCCC[C@@H]1NC(=O)[C@@H]2CCCN2C(=O)[C@H]2CCCN2C(=O)[C@H](Cc2ccccc2)NC(=O)[C@H](CC(=O)O)NC(=O)[C@H](CC(N)=O)NC(=O)[C@H](Cc2ccccc2)NC(=O)[C@H](Cc2ccccc2)NC1=O (cyclo(RFFNDF[dP]P)) |  | > 100 | > 100 | > 3.16 | 25 | > 3.16 |  | 65 |  |  |  |  |  |  |  | 
